How the values were obtained:
PDIA1 [1] = target: T1, PDIA1 (Homo sapiens, UniProt P07237); test: PDI reductase assay; format: biochemical
U−87 MG cells = test: MTT growth inhibition assay in U-87 MG cells; format: cell-based; settings: Homo sapiens, read-out: MTT (% inhibition at 30 μM)
Method in brief: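 Cells were grown at 37 °C, 5% CO₂ in 10% FBS medium: DMEM for U-87 MG, RPMI-1640 for A-172. Duplicate wells of 3000–5000 cells were attached overnight, then exposed to 30 μM test compound for 72 h. MTT (3 mg/mL) was added for 4 h at 37 °C and formazan dissolved in DMSO before reading A570. Inhibition (%) = [1−(At−Ab)/(Ac−Ab)]×100.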

PDI [2] = target: T2, PDI (Homo sapiens, UniProt P07237); test: Protein mass spectrometry; format: binding; settings: 10 μM PDI, 100 μM DTT, 100 μM compound
Method in brief: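 Recombinant human PDI (10 μM) was incubated with 100 μM test compound and 100 μM DTT for 30 min before injection for Q-TOF intact-protein mass spectrometry to detect covalent adducts.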

PDI [3] = target: T2, PDI; test: Reversibility; format: biochemical; settings: compound concentrations 10 times that of the protein
PDI [4] = target: T2, PDI; test: kinact/KI determination in PDI reductase assay with reduced PDI; format: biochemical
PDIA1 [5] = target: T1, PDIA1; test: Glutathione competition in PDI reductase assay; format: biochemical; settings: 5 mM GSH
PDI [6] = target: T2, PDI; test: Thermal shift assay; format: binding; settings: oxidized PDI; 100 μM compound

T1 sequence (P07237 18-508): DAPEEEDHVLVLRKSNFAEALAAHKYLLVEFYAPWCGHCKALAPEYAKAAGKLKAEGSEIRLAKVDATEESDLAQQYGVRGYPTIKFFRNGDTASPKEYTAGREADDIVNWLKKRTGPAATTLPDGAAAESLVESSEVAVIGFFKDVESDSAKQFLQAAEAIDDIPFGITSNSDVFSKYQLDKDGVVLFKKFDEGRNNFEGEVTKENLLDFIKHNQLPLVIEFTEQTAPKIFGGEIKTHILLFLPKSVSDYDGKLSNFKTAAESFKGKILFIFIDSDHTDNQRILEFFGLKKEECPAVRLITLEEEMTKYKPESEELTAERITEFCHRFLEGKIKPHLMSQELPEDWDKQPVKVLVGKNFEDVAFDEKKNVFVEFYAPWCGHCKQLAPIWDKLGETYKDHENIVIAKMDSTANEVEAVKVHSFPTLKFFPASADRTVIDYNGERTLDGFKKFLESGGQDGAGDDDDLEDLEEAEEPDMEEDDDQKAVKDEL
T2 sequence (P07237 18-508): as above

SMILES | inhibition at 30 µM (U−87 MG cells) | further results
COc1cccc(C(c2ccc3cccnc3c2O)N2CCOCC2)c1OC (stereo not drawn) [5a, 7-((2,3-Dimethoxyphenyl)(morpholino)methyl)quinolin-8-ol] |  | PDI inhibition in the PDI reductase assay (in words) (PDIA1 [1]): submicromolar IC50 values
Oc1c(C(c2ccc(F)cc2)N2CCCCC2)ccc2cccnc12 (stereo not drawn) [5b, 7-((4-Fluorophenyl)(piperidin-1-yl)methyl)quinolin-8-ol] |  | PDI inhibition in the PDI reductase assay (in words) (PDIA1 [1]): submicromolar IC50 values
Oc1c(C(c2ccc(F)cc2)N2CCCCC2)ccc2cncnc12 (stereo not drawn) [5c, 7-((4-Fluorophenyl)(piperidin-1-yl)methyl)quinazolin-8-ol] | 32% | 
Oc1c(C(c2ccc(F)cc2)N2CCCCC2)ccc2nccnc12 (stereo not drawn) [5e, 6-((4-Fluorophenyl)(piperidin-1-yl)methyl)quinoxalin-5-ol] | 0% | 
Oc1c(C(c2ccc(F)cc2)N2CCCCC2)ccc2scnc12 (stereo not drawn) [5f, 5-((4-Fluorophenyl)(piperidin-1-yl)methyl)benzo[d]thiazol-4-ol] | 0% | 
Oc1c(C(c2ccc(F)cc2)N2CCCCC2)ccc2ccoc12 (stereo not drawn) [5g, 6-((4-Fluorophenyl)(piperidin-1-yl)methyl)benzofuran-7-ol] | 0% | 
Oc1c(C(c2ccc(F)cc2)N2CCCCC2)ccc2c1OCCO2 (stereo not drawn) [5h, 6-((4-Fluorophenyl)(piperidin-1-yl)methyl)-2,3-dihydrobenzo[b][1,4]dioxin-5-ol] | 0% | 
Oc1c(C(c2ccc(F)cc2)N2CCCCC2)ccc2c1OCO2 (stereo not drawn) [5i, 5-((4-Fluorophenyl)(piperidin-1-yl)methyl)benzo[d][1,3]dioxol-4-ol] | 0% | 
Oc1c(C(c2ccc(F)cc2)N2CCCCC2)ccc2cnccc12 (stereo not drawn) [5j, 6-((4-Fluorophenyl)(piperidin-1-yl)methyl)isoquinolin-5-ol] | 0% | 
Oc1c(C(c2ccc(F)cc2)N2CCCCC2)ccc2c1CCC2 (stereo not drawn) [5k, 5-((4-Fluorophenyl)(piperidin-1-yl)methyl)-2,3-dihydro-1H-inden-4-ol] |  | PDI inhibition in the PDI reductase assay (in words) (PDIA1 [1]): complete loss of the potency
CN(C)c1cccc(C(c2ccc(F)cc2)N2CCCCC2)c1O (stereo not drawn) [5l, 2-(Dimethylamino)-6-((4-fluorophenyl)(piperidin-1-yl)methyl)phenol] | 0% | PDI inhibition in the PDI reductase assay (in words) (PDIA1 [1]): lost activity
CC(=O)c1cc2ccc(C(c3ccc(F)cc3)N3CCCCC3)c(O)c2o1 (stereo not drawn) [5m, 1-(6-((4-Fluorophenyl)(piperidin-1-yl)methyl)-7-hydroxybenzofuran-2-yl)ethanone] | 0% | 
Oc1cc(F)ccc1C(c1ccc2ccoc2c1O)N1CCCCC1 (stereo not drawn) [5n, 6-((4-Fluoro-2-hydroxyphenyl)(piperidin-1-yl)methyl)benzofuran-7-ol] | 0% | 
Oc1c(C(c2ccc3c(c2)CCC3)N2CCCCC2)ccc2ccoc12 (stereo not drawn) [5o, 6-((2,3-Dihydro-1H-inden-5-yl)(piperidin-1-yl)methyl)benzofuran-7-ol] | 5% | 
Oc1c(C(c2ccc3c(c2)OC(F)(F)O3)N2CCCCC2)ccc2ccoc12 (stereo not drawn) [5q, 6-((2,2-Difluorobenzo[d][1,3]dioxol-5-yl)(piperidin-1-yl)methyl)benzofuran-7-ol] | 9% | 
Oc1c(C(c2ccc(C(F)(F)F)cc2)N2CCCCC2)ccc2ccoc12 (stereo not drawn) [5r, 6-(Piperidin-1-yl(4-(trifluoromethyl)phenyl)methyl)benzofuran-7-ol] | 5% | 
COc1cccc(C(c2cc3c(cc2O)OCO3)N2CCOCC2)c1OC (stereo not drawn) [6a, 6-((2,3-Dimethoxyphenyl)(morpholino)methyl)benzo[d][1,3]dioxol-5-ol] |  | covalent binding to PDI by mass spectrometry (PDI [2]): bound reduced PDI at three sites; PDI activity recovery after dilution (PDI [3]): too active at this ratio
Oc1cc2c(cc1C(c1ccc(F)cc1)N1CCCCC1)OCCO2 (stereo not drawn) [6c, 7-((4-Fluorophenyl)(piperidin-1-yl)methyl)-2,3-dihydrobenzo[b][1,4]dioxin-6-ol] | 1% | 
Oc1cc2c(cc1C(c1ccc(F)cc1)N1CCCCC1)NCC2 (stereo not drawn) [6d, 6-((4-Fluorophenyl)(piperidin-1-yl)methyl)indolin-5-ol] | 0% | PDI inhibition in the PDI reductase assay (in words) (PDIA1 [1]): moderate loss of activity
COc1cccc(C(c2cc3c(cc2O)OC(F)(F)O3)N2CCOCC2)c1OC (stereo not drawn) [6e, 6-((2,3-Dimethoxyphenyl)(morpholino)methyl)-2,2-difluorobenzo[d][1,3]dioxol-5-ol] | 40% | 

SMILES | inhibition at 30 µM (U−87 MG cells) | further results
Oc1cc2c(cc1C(c1ccc(F)cc1)N1CCCCC1)CCCC2 (stereo not drawn) [6g, 3-((4-Fluorophenyl)(piperidin-1-yl)methyl)-5,6,7,8-tetrahydronaphthalen-2-ol] | 0% | PDI inhibition in the PDI reductase assay (in words) (PDIA1 [1]): completely lost activity
Oc1ccc2ncccc2c1C(c1ccc(F)cc1)N1CCCCC1 (stereo not drawn) [7a, 5-((4-Fluorophenyl)(piperidin-1-yl)methyl)quinolin-6-ol] | 10% | 
Oc1ccc2scnc2c1C(c1ccc(F)cc1)N1CCCCC1 (stereo not drawn) [7b, 4-((4-Fluorophenyl)(piperidin-1-yl)methyl)benzo[d]thiazol-5-ol] | 1% | 
Oc1ccc2nccnc2c1C(c1ccc(F)cc1)N1CCCCC1 (stereo not drawn) [7c, 5-((4-Fluorophenyl)(piperidin-1-yl)methyl)quinoxalin-6-ol] | 0% | 
Oc1ccc2ccncc2c1C(c1ccc(F)cc1)N1CCCCC1 (stereo not drawn) [7d, 8-((4-Fluorophenyl)(piperidin-1-yl)methyl)isoquinolin-7-ol] | 0% | 
Oc1ccc2cnccc2c1C(c1ccc(F)cc1)N1CCCCC1 (stereo not drawn) [7e, 5-((4-Fluorophenyl)(piperidin-1-yl)methyl)isoquinolin-6-ol] | 0% | 
Oc1ccc2[nH]ccc2c1C(c1ccc(F)cc1)N1CCCCC1 (stereo not drawn) [7f, 4-((4-Fluorophenyl)(piperidin-1-yl)methyl)-1H-indol-5-ol] | 0% | 
Oc1ccc2[nH]ncc2c1C(c1ccc(F)cc1)N1CCCCC1 (stereo not drawn) [7g, 4-((4-Fluorophenyl)(piperidin-1-yl)methyl)-1H-indazol-5-ol] | 87% | 
Oc1ccc2[nH]ncc2c1C(c1ccc(C(F)(F)F)cc1)N1CCCCC1 (stereo not drawn) [7h, 4-(Piperidin-1-yl(4-(trifluoromethyl)phenyl)methyl)-1H-indazol-5-ol] | 0% | 
O=[N+]([O-])c1ccc(C(c2c(O)ccc3[nH]ncc23)N2CCCCC2)cc1 (stereo not drawn) [7i, 4-((4-Nitrophenyl)(piperidin-1-yl)methyl)-1H-indazol-5-ol] | 0% | 
Oc1ccc2[nH]ncc2c1C(c1ccc(-c2nccs2)cc1)N1CCCCC1 (stereo not drawn) [7j, 4-(Piperidin-1-yl(4-(thiazol-2-yl)phenyl)methyl)-1H-indazol-5-ol] | 0% | 
Oc1ccc2[nH]ncc2c1C(c1ccc(-n2cccc2)cc1)N1CCCCC1 (stereo not drawn) [7k, 4-((4-(1H-Pyrrol-1-yl)phenyl)(piperidin-1-yl)methyl)-1H-indazol-5-ol] | 0% | 
Oc1ccc2[nH]ncc2c1C(c1ccc(-c2cncnc2)cc1)N1CCCCC1 (stereo not drawn) [7l, 4-(Piperidin-1-yl(4-(pyrimidin-5-yl)phenyl)methyl)-1H-indazol-5-ol] | 0% | 
COC(=O)C1(C)c2[nH]c3ccccc3c2CCN1C(=O)CCl (stereo not drawn) [16F16] |  | kinact/KI (PDI [4]): 170 M⁻¹ s⁻¹
N#Cc1cccc(/C=C/C(=O)c2ccc(O)cc2)c1 [BAP2, reference compound] |  | PDI inhibition in the presence of competing glutathione (PDIA1 [5]): remained active
C#CC(=O)N(c1ccc(OC)cc1OC)C(C(=O)NCC(=O)OCC)c1cccs1 (stereo not drawn) [PACMA31, reference compound] |  | kinact/KI (PDI [4]): 200 M⁻¹ s⁻¹; stabilization of PDI to thermal degradation (PDI [6]): did not stabilize PDI to thermal degradation
COc1c(C(c2ccc(F)cc2)N2CCCCC2)ccc2ccoc12 (stereo not drawn) [compound 8, 1-((4-Fluorophenyl)(7-methoxybenzofuran-6-yl)methyl)piperidine] |  | PDI inhibition in the PDI reductase assay (in words) (PDIA1 [1]): lost activity
Oc1cc2c(cc1C(c1ccccc1)C1CCCCC1)OCO2 (stereo not drawn) [compound 13, 6-(Cyclohexyl(phenyl)methyl)benzo[d][1,3]dioxol-5-ol] |  | PDI inhibition in the PDI reductase assay (in words) (PDIA1 [1]): abolished its PDI inhibition
CN(C)c1ccc(C(Nc2ncccn2)c2cc3c(cc2O)OCO3)cc1 (stereo not drawn) [compound 14, 6-((4-(Dimethylamino)phenyl)(pyrimidin-2-ylamino)methyl)benzo[d][1,3]dioxol-5-ol] |  | PDI inhibition in the presence of competing glutathione (PDIA1 [5]): maintained potency
O=c1c(O[C@@H]2O[C@H](CO)[C@@H](O)[C@H](O)[C@H]2O)c(-c2ccc(O)c(O)c2)oc2cc(O)cc(O)c12 [isoquercetin, reference compound] |  | PDI inhibition in the presence of competing glutathione (PDIA1 [5]): remained active
